Test results as given in ChEMBL document CHEMBL1141109, “Synthesis of an estrogen receptor beta-selective radioligand: 5-[18F]fluoro-(2R,3S)-2,3-bis(4-hydroxyphenyl)pentanenitrile and comparison of in vivo distribution with 16alpha-[18F]fluoro-17beta-estradiol” (J Med Chem, 2005).

What was measured:
[1] = Biodistribution of [18F]FEDPN in rat spleen after 1 h when given in tail vein; (n=5); assay type: ADME, organism-based; settings: in vivo, iv
In short: (§1)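 Immature female Sprague–Dawley rats (<25 days old) under isoflurane/O2 got 20 µCi tracer in 150 µL 20% ethanol/saline by tail vein. […] Rats were killed at 30 min, 1 h or 2 h. Organs were blotted, weighed and gamma-counted against an injectate standard. Data are %ID/g ± SD, five rats per point.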

[2] = Biodistribution of [18F]FEDPN in alpha estrogen receptor knock out mouse muscle after 2 h; (n=3); assay type: ADME, organism-based, Muscle tissue; settings: in vivo
In short: (§2)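 αERKO and βERKO mice, staged by daily vaginal smears and kept on estrogen-free chow, were studied in a nonestrous stage. Each mouse received 11 μCi of tracer in 130 μL of 10% ethanol/saline. Mice were killed at 30 min, 1 h or 2 h (n = 3 each). Organs were removed, blotted, weighed and gamma-counted against an injectate standard. Uptake is given as %ID/g ± SD.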

[3] = Biodistribution of [18F]FEDPN in beta estrogen receptor knock out mouse bone after 2 h; (n=3); assay type: ADME, organism-based, Bone element; settings: in vivo; in short: as §2
[4] = Biodistribution of [18F]FEDPN in rat kidney after 30 min when given in tail vein; (n=5); assay type: ADME, organism-based; settings: in vivo, iv, 0.5 h; in short: as §1
[5] = Biodistribution of [18F]FEDPN in rat thymus after 1 h block when given in tail vein; (n=5); assay type: ADME, organism-based; settings: in vivo, iv; in short: as §1
[6] = Biodistribution of [18F]FEDPN in beta estrogen receptor knock out mouse lung after 30 min; (n=3); assay type: ADME, organism-based; settings: in vivo, 0.5 h; in short: as §2
[7] = Biodistribution of [18F]-FEDPN in rat spleen after 1 hr block when given in tail vein; (n=5); assay type: ADME, organism-based; settings: in vivo, iv
In short: (§3)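 Immature female Sprague–Dawley rats (<25 days old) anesthetized with isoflurane/O2. Given 20 µCi tracer by tail vein in 150 µL of 20% ethanol/saline. […] Killed at 30 min, 1 h or 2 h. Blood and organs blotted, weighed and gamma-counted against a standard dilution of the injectate. Reported as %ID/g ± SD, n=5.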

[8] = Biodistribution of [18F]-FEDPN in rat kidney after 1 hr when given in tail vein; (n=5); assay type: ADME, organism-based; settings: in vivo, iv; in short: as §3
[9] = Biodistribution of [18F]FEDPN in beta estrogen receptor knock out mouse muscle after 1 h; (n=3); assay type: ADME, organism-based, Muscle tissue; settings: in vivo; in short: as §2
[10] = Biodistribution of [18F]FEDPN in beta estrogen receptor knock out mouse uterus after 2 h; (n=3); assay type: ADME, organism-based; settings: in vivo
In short: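 αERKO and βERKO mice were fed estrogen-free chow and staged by daily vaginal smears. Mice in a nonestrous stage each received 11 µCi tracer in 130 µL 10% ethanol/saline. Organs were taken at 30 min, 1 h or 2 h and gamma-counted. Uptake is expressed as %ID/g ± SD, three animals per point.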

[11] = Biodistribution of [18F]-FEDPN in rat heart after 1 hr block when given in tail vein; (n=5); assay type: ADME, organism-based; settings: in vivo, iv; in short: as §3
[12] = Biodistribution of [18F]FEDPN in rat spleen after 30 min when given in tail vein; (n=5); assay type: ADME, organism-based; settings: in vivo, iv, 0.5 h; in short: as §1
[13] = target: Estrogen receptor (Mus musculus) (UniProt O08537+P19785); assay: Ratio of [18F]FEDPN uptake in uterus of ERbeta KO-mouse (diestrus) and ERalpha KO-mouse (nonestrus) after 30 min
[14] = Biodistribution of [18F]-FEDPN in rat lung after 1 hr block when given in tail vein; (n=5); assay type: ADME, organism-based; settings: in vivo, iv; in short: as §3
[15] = Biodistribution of [18F]-FEDPN in rat uterus after 1 hr block when given in tail vein; (n=5); assay type: ADME, organism-based; settings: in vivo, iv; in short: as §3
[16] = Biodistribution of [18F]FEDPN in beta estrogen receptor knock out mouse heart after 30 min; (n=3); assay type: ADME, organism-based; settings: in vivo, 0.5 h; in short: as §2
[17] = Biodistribution of [18F]FEDPN in beta estrogen receptor knock out mouse liver after 30 min; (n=3); assay type: ADME, organism-based; settings: in vivo, 0.5 h; in short: as §2
[18] = Biodistribution of [18F]FEDPN in beta estrogen receptor knock out mouse blood after 30 min; (n=3); assay type: ADME, organism-based; settings: in vivo, 0.5 h; in short: as §2
[19] = Biodistribution of [18F]-FEDPN in rat thymus after 2 hr when given in tail vein; (n=5); assay type: ADME, organism-based; settings: in vivo, iv; in short: as §3
[20] = Biodistribution of [18F]FEDPN in alpha estrogen receptor knock out mouse blood after 2 h; (n=3); assay type: ADME, organism-based; settings: in vivo
In short: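 ERKO female mice (αERKO or βERKO), rested 48 h after shipping, placed on estrogen-free chow, and staged by daily vaginal smears. Injected in a nonestrous stage with 11 µCi [18F]FEDPN in 130 µL of 10% ethanol/saline. Killed at 30 min, 1 h or 2 h. Organs counted and reported as %ID/g ± SD, three animals per point.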

[21] = Biodistribution of [18F]FEDPN in rat thymus after 30 min when given in tail vein; (n=5); assay type: ADME, organism-based; settings: in vivo, iv, 0.5 h; in short: as §1
[22] = Biodistribution of [18F]FES in beta estrogen receptor knock out mouse thymus after 30 min; (n=3); assay type: ADME, organism-based; settings: in vivo, 0.5 h
[23] = Biodistribution of [18F]-FES in alpha estrogen receptor knock out mouse kidney after 2 h; (n=3); assay type: ADME, organism-based; settings: in vivo
In short: (§4)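 Female αERKO mice rested 48 h after shipping and fed estrogen-free chow. Estrous stage was checked by daily vaginal smears, and mice were used in diestrus. Each received 13 µCi [18F]FES in 100 µL 10% ethanol/saline. Animals were sacrificed at 30 min, 1 h or 2 h (n = 3 each). Tissue uptake is reported as %ID/g ± SD.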

[24] = Biodistribution of [18F]-FES in alpha estrogen receptor knock out mouse bone after 30 min; (n=3); assay type: ADME, organism-based, Bone element; settings: in vivo, 0.5 h; in short: as §4
[25] = Biodistribution of [18F]-FES in alpha estrogen receptor knock out mouse muscle after 1 h; (n=3); assay type: ADME, organism-based, Muscle tissue; settings: in vivo
In short: (§5)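 Female αERKO mice were rested 48 h after shipping and fed estrogen-free chow. They were staged by daily vaginal smears and studied in diestrus. Each received 13 µCi [18F]FES in 100 µL 10% ethanol/saline and was sacrificed at 30 min, 1 h or 2 h (n = 3 per time). Tissue uptake is given as %ID/g ± SD.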

[26] = Biodistribution of [18F]FES in alpha estrogen receptor knock out mouse heart after 30 min; (n=3); assay type: ADME, organism-based; settings: in vivo, 0.5 h; in short: as §5
[27] = Biodistribution of [18F]FES in alpha estrogen receptor knock out mouse lung after 30 min; (n=3); assay type: ADME, organism-based; settings: in vivo, 0.5 h; in short: as §5
[28] = Biodistribution of [18F]FES in beta estrogen receptor knock out mouse lung after 1 h; (n=3); assay type: ADME, organism-based; settings: in vivo
[29] = Biodistribution of [18F]FES in beta estrogen receptor knock out mouse muscle after 1 h; (n=3); assay type: ADME, organism-based, Muscle tissue; settings: in vivo
[30] = Biodistribution of [18F]FES in alpha estrogen receptor knock out mouse spleen after 2 h; (n=3); assay type: ADME, organism-based; settings: in vivo
[31] = Biodistribution of [18F]FES in beta estrogen receptor knock out mouse brain after 1 h; (n=3); assay type: ADME, organism-based; settings: in vivo
[32] = Biodistribution of [18F]FES in beta estrogen receptor knock out mouse fat after 30 min(n=2); mice in nonestrus stage; assay type: ADME, organism-based, Adipose tissue; settings: in vivo, 0.5 h
[33] = Biodistribution of [18F]FES in beta estrogen receptor knock out mouse blood after 30 min(n=2); mice in nonestrus stage; assay type: ADME, organism-based; settings: in vivo, 0.5 h
[34] = Biodistribution of [18F]FES in alpha estrogen receptor knock out mouse blood after 1 h; (n=3); assay type: ADME, organism-based; settings: in vivo; in short: as §5
[35] = Biodistribution of [18F]FES in alpha estrogen receptor knock out mouse uterus after 1 h; (n=3); assay type: ADME, organism-based; settings: in vivo

Estrogen receptor (Mus musculus), sequence (O08537 whole entry, looked up): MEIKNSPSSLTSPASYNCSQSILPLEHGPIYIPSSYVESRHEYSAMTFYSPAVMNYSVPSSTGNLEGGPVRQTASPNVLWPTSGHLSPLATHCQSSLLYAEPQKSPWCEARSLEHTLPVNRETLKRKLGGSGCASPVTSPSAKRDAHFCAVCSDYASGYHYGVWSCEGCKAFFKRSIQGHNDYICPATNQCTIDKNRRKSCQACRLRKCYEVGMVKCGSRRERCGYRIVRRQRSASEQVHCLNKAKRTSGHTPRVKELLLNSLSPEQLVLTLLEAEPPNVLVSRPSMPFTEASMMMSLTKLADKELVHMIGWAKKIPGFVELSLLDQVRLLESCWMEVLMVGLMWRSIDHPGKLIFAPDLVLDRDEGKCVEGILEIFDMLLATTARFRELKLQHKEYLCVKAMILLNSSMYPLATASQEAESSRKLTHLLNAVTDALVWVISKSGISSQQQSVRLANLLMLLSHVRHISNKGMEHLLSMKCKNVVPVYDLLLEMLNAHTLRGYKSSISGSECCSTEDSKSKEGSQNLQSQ
Estrogen receptor (Mus musculus), sequence (P19785 whole entry, looked up): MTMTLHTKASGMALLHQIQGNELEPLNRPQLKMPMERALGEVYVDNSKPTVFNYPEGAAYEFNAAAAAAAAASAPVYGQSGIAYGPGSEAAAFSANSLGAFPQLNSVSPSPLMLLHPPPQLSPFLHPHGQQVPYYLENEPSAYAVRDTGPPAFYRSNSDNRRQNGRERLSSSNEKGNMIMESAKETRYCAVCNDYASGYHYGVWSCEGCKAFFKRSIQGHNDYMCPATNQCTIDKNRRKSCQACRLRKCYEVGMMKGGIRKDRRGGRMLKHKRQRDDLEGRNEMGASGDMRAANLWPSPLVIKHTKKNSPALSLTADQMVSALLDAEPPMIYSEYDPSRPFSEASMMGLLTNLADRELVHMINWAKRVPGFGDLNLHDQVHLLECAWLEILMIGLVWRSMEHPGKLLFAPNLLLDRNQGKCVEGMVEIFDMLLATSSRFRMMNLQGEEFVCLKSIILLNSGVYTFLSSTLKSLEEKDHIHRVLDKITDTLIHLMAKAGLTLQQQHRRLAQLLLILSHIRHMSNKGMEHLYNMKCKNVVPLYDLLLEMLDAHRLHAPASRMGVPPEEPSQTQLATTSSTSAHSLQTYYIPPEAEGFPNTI

N#C[C@H](c1ccc(O)cc1)[C@@H](CCF)c1ccc(O)cc1
Biodistribution [1]: 0.16 %ID/g
Biodistribution [2]: 0.36 %ID/g
Biodistribution [3]: 5.15 %ID/g
Biodistribution [4]: 2 %ID/g
Biodistribution [5]: 0.16 %ID/g
Biodistribution [6]: 5.38 %ID/g
Biodistribution [7]: 0.1 %ID/g
Biodistribution [8]: 1.75 %ID/g
Biodistribution [9]: 0.75 %ID/g
Biodistribution [10]: 0.31 %ID/g
Biodistribution [11]: 0.19 %ID/g
Biodistribution [12]: 0.31 %ID/g
Ratio [13]: 1.67
Biodistribution [14]: 0.27 %ID/g
Biodistribution [15]: 0.34 %ID/g
Biodistribution [16]: 1.6 %ID/g
Biodistribution [17]: 4.55 %ID/g
Biodistribution [18]: 0.79 %ID/g
Biodistribution [19]: 0.08 %ID/g
Biodistribution [20]: 0.23 %ID/g
Biodistribution [21]: 0.52 %ID/g

C[C@]12CC[C@@H]3c4ccc(O)cc4CC[C@H]3[C@@H]1C[C@@H](F)[C@@H]2O [FLUOROESTRADIOL]
Biodistribution [22]: 1.38 %ID/g
Biodistribution [23]: 0.72 %ID/g
Biodistribution [24]: 0.44 %ID/g
Biodistribution [25]: 0.18 %ID/g
Biodistribution [26]: 0.62 %ID/g
Biodistribution [27]: 2.19 %ID/g
Biodistribution [28]: 1.48 %ID/g
Biodistribution [29]: 1.29 %ID/g
Biodistribution [30]: 0.18 %ID/g
Biodistribution [31]: 0.35 %ID/g
Biodistribution [32]: 2.31 %ID/g
Biodistribution [33]: 0.73 %ID/g
Biodistribution [34]: 0.21 %ID/g
Biodistribution [35]: 0.82 %ID/g
